In assay [1] the test system is Aspergillus terreus. Briefly: Antifungal activity against Aspergillus terreus after 24 hrs by broth microdilution method. Type of assay: functional. The gist of the method: (§1)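 Broth microdilution per NCCLS in RPMI 1640 (L-glutamine, MOPS, no bicarbonate). An 8 mM stock in DMSO/methanol 1:10 is serially diluted twofold; NONOate salts go through 0.1 M NaOH, with only the last step in medium. Inoculum is 6×10^3 CFU/mL final. A. fumigatus and A. terreus are incubated 24 h at 37 °C; others at 30 °C. MIC is the lowest dilution without visible growth, read nephelometrically.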

Assay [2] relates to Fusarium oxysporum. Kind of assay: Antifungal activity against Fusarium oxysporum after 24 hrs by agar diffusion method.
Assay [3] deals with Candida albicans. Briefly: Antifungal activity against Candida albicans after 24 hrs by broth microdilution method. The assay is classed as functional. The gist of the method: as §1
Assay [4] has as its system Sporobolomyces salmonicolor. Briefly: Antifungal activity against Sporobolomyces salmonicolor after 24 hrs by broth microdilution method. Type of assay: functional. In a few lines: as §1
The subject of assay [5] is Penicillium chrysogenum. Kind of assay: Antifungal activity against Penicillium notatum after 24 hrs by broth microdilution method. The assay is classed as functional. In a few lines:
as §1

Assay [6] deals with Nakaseomyces glabratus. Briefly: Antifungal activity against Candida glabrata after 24 hrs by broth microdilution method. The assay is classed as functional. In a few lines: as §1
Assay [7] deals with Aspergillus niger. Briefly: Antifungal activity against Aspergillus niger after 24 hrs by broth microdilution method. The assay is classed as functional. The gist of the method: as §1
Assay [8] deals with Aspergillus fumigatus. Kind of assay: Antifungal activity against Aspergillus fumigatus after 24 hrs by broth microdilution method. The assay is classed as functional. In a few lines:
as §1

Assay [9] relates to Sporobolomyces salmonicolor. Kind of assay: Ratio of MIC for drug to ketoconazole against Sporobolomyces salmonicolor. The assay is classed as functional. In a few lines:
(§2)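 FIC is calculated as the MIC of the test compound divided by the MIC of ketoconazole. Both MICs come from 24 h NCCLS broth microdilution in RPMI 1640/MOPS, starting from an 8 mM stock in twofold dilutions, at 6×10^3 CFU/mL. Incubation is at 37 °C for A. fumigatus and A. terreus and at 30 °C for the other strains.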

In assay [10] the test system is Candida albicans. Kind of assay: Ratio of MIC for drug to ketoconazole against Candida albicans. Type of assay: functional. In a few lines: as §2
The test system of assay [11] is Aspergillus terreus. Kind of assay: Ratio of MIC for drug to ketoconazole against Aspergillus terreus. Type of assay: functional. The gist of the method: as §2
Assay [12] deals with Nakaseomyces glabratus. Briefly: Ratio of MIC for drug to ketoconazole against Candida glabrata. The assay is classed as functional. The gist of the method:
as §2

The test system of assay [13] is Aspergillus niger. Kind of assay: Ratio of MIC for drug to ketoconazole against Aspergillus niger. The assay is classed as functional. The gist of the method: as §2
In assay [14] the test system is Fusarium oxysporum. Briefly: Ratio of MIC for drug to ketoconazole against Fusarium oxysporum. Type of assay: functional.
Assay [15] has as its system Penicillium chrysogenum. Kind of assay: Ratio of MIC for drug to ketoconazole against Penicillium notatum. Type of assay: functional. In a few lines:
as §2

For assay [16], the system named is Aspergillus fumigatus. Kind of assay: Ratio of MIC for drug to ketoconazole against Aspergillus fumigatus. Type of assay: functional. The gist of the method:
as §2

For 14 compounds, MIC and Ratio results are on record in ChEMBL document CHEMBL1140048, “NO-donors. Part 17: Synthesis and antimicrobial activity of novel ketoconazole-NO-donor hybrid compounds” (Bioorg Med Chem, 2008).

≈ marks a conversion by molar mass, not a printed value.

For the compound `COCO/N=[N+](\[O-])N1CCN(c2ccccc2)CC1`, the MIC in assay [1], in [2], in assay [3], in [4], in [5] and in assay [6] was above 2000 µM each time. Besides, the MIC in assay [7] and in [8] was above 2000 µM throughout.
For the compound `c1ccc(N2CCNCC2)cc1` [PHENYLPIPERAZINE], the MIC in assay [1], in assay [2], in assay [3], in [4], in [5] and in assay [6] was above 2000 µM in each case. Also, the MIC in [7] and in assay [8] was above 2000 µM in each case.
As to `CCO/N=[N+](\[O-])N1CCN(c2ccccc2)CC1`, the minimum inhibitory concentration (MIC) in assay [1], in assay [2], in [3], in [4], in [5] and in [6] was above 2000 µM in each case. The MIC in assay [7] and in [8] was above 2000 µM in each case.
On to `O=C(CO[N+](=O)[O-])N1CCN(c2ccc(OC[C@H]3CO[C@](Cn4ccnc4)(c4ccc(Cl)cc4Cl)O3)cc2)CC1`, for which the Ratio in assay [9] is 0.1; in assay [10], 1; in assay [11] it was 0.4; in assay [12], 0.12; in assay [13], 0.2; in [14] it was 0.2. For the same compound, the Ratio worked out at 0.31 in assay [15] and 0.4 in [16]. The MIC in assay [1] amounted to 12.5 µM (≈ 7.41 µg/mL); in assay [2] it was 100 µM (≈ 59.2 µg/mL); in assay [3], 25 µM (≈ 14.8 µg/mL); in [4] it was 0.16 µM (≈ 0.0948 µg/mL); in [5] it was 2.5 µM (≈ 1.48 µg/mL); in assay [6] it was 1.56 µM (≈ 0.924 µg/mL). In addition, the MIC in assay [7] came out at 12.5 µM (≈ 7.41 µg/mL); in assay [8] it was 25 µM (≈ 14.8 µg/mL).
As for `[O-]/[N+](=N\O)N1CCN(c2ccccc2)CC1`, the MIC in [1], in [2], in [3], in assay [4], in [5] and in assay [6] was above 2000 µM each time. In addition, the MIC in [7] and in assay [8] was above 2000 µM throughout.
Regarding `CC(C)(CO[N+](=O)[O-])C(=O)N1CCN(c2ccccc2)CC1`, the MIC in assay [1], in assay [2], in assay [3], in assay [4], in assay [5] and in [6] was above 2000 µM in each case. In addition, the MIC in assay [7] and in assay [8] was above 2000 µM in each case.
In the case of `O=[N+]([O-])OCCN1CCN(c2ccc(OC[C@H]3CO[C@](Cn4ccnc4)(c4ccc(Cl)cc4Cl)O3)cc2)CC1`, the Ratio was found to be 10 in [9]; 0.5 in assay [10]; 32 in assay [11]; 0.5 in assay [12]; 4 in assay [13]; 2 in assay [14]. For the same compound, the Ratio is recorded as 7.81 in assay [15] and 16 in assay [16]. The MIC in assay [1] came out at 1000 µM (≈ 578 µg/mL); in assay [2] it was 1000 µM (≈ 578 µg/mL); in assay [3], 12.5 µM (≈ 7.23 µg/mL); in assay [4], 15.6 µM (≈ 9.02 µg/mL); in assay [5], 62.5 µM (≈ 36.2 µg/mL); in [6] it was 6.25 µM (≈ 3.62 µg/mL). The MIC in assay [7] was 250 µM (≈ 145 µg/mL); in assay [8], 1000 µM (≈ 578 µg/mL).
As for `CCO/N=[N+](\[O-])N1CCN(c2ccc(OC[C@H]3CO[C@](Cn4ccnc4)(c4ccc(Cl)cc4Cl)O3)cc2)CC1`, the Ratio is given as 0.1 in assay [9]; 2 in assay [10]; 0.1 in assay [11]; 0.25 in assay [12]; 0.025 in assay [13]; 0.1 in [14]. For the same compound, the Ratio in assay [15] came to 0.16; in assay [16], 0.2. For the same compound, the MIC in [1] is 3.13 µM (≈ 1.81 µg/mL); in [2], 50 µM (≈ 28.9 µg/mL); in assay [3] it was 50 µM (≈ 28.9 µg/mL); in [4] it was 0.16 µM (≈ 0.0924 µg/mL); in [5], 1.25 µM (≈ 0.722 µg/mL); in [6], 3.13 µM (≈ 1.81 µg/mL). Also, the MIC was found to be 1.56 µM (≈ 0.901 µg/mL) in assay [7] and 12.5 µM (≈ 7.22 µg/mL) in [8].
For the compound `O=C(CO/N=[N+](\[O-])N1CCCC1)N1CCN(c2ccccc2)CC1`, the MIC in [1], in assay [2], in assay [3], in assay [4], in [5] and in assay [6] was above 2000 µM each time. For the same compound, the minimal inhibitory concentration (MIC) in [7] and in [8] was above 2000 µM in each case.
For the compound `O=[N+]([O-])OCCN1CCN(c2ccccc2)CC1`, the MIC in [1], in [2], in [3], in assay [4], in [5] and in assay [6] was above 2000 µM throughout. Further, the MIC in assay [7] and in assay [8] was above 2000 µM in each case.
Turning to `Clc1ccc([C@@]2(Cn3ccnc3)OC[C@H](COc3ccc(N4CCNCC4)cc3)O2)c(Cl)c1`, the Ratio in assay [9] is 16; in assay [10], 1; in assay [11], 64; in assay [12], 4; in assay [13], 32; in [14], 4. In addition, the Ratio in assay [15] is recorded as 31.25; in assay [16], 32. Further, the MIC in [1] came to 2000 µM (≈ 979 µg/mL); in [2] it was 2000 µM (≈ 979 µg/mL); in assay [3], 25 µM (≈ 12.2 µg/mL); in [4], 25 µM (≈ 12.2 µg/mL); in assay [5] it was 250 µM (≈ 122 µg/mL); in assay [6], 50 µM (≈ 24.5 µg/mL). Moreover, the MIC in [7] and in [8] was 2000 µM (≈ 979 µg/mL) in each case.
In the case of `CC(C)(CO[N+](=O)[O-])C(=O)N1CCN(c2ccc(OC[C@H]3CO[C@](Cn4ccnc4)(c4ccc(Cl)cc4Cl)O3)cc2)CC1`, the Ratio in [9] is recorded as 0.38; in assay [10] it was 0.25; in [11], 0.05; in assay [12] it was 0.25; in assay [13], 0.025; in assay [14] it was 0.05. Further, the results for the Ratio in assay [15] and in assay [16] were 1 and 0.05, respectively. Besides, the MIC in [1] is 1.56 µM (≈ 0.99 µg/mL); in assay [2] it was 25 µM (≈ 15.9 µg/mL); in [3] it was 6.25 µM (≈ 3.97 µg/mL); in [4] it was 0.6 µM (≈ 0.381 µg/mL); in assay [5] it was 8 µM (≈ 5.08 µg/mL); in assay [6], 3.13 µM (≈ 1.99 µg/mL). Also, the values for the MIC in assay [7] and in assay [8] were 1.56 µM (≈ 0.99 µg/mL) and 3.13 µM (≈ 1.99 µg/mL), respectively.
Consider `CC(=O)N1CCN(c2ccc(OCC3COC(Cn4ccnc4)(c4ccc(Cl)cc4Cl)O3)cc2)CC1` (configuration not stated) [KETOCONAZOLE], for which the MIC came to 31.2 µM (≈ 16.6 µg/mL) in [1]; 500 µM (≈ 266 µg/mL) in [2]; 25 µM (≈ 13.3 µg/mL) in assay [3]; 1.56 µM (≈ 0.829 µg/mL) in [4]; 8 µM (≈ 4.25 µg/mL) in [5]; 12.5 µM (≈ 6.64 µg/mL) in [6]. For the same compound, the MIC in [7] and in [8] was 62.5 µM (≈ 33.2 µg/mL) each time.
For `O=C(CO[N+](=O)[O-])N1CCN(c2ccccc2)CC1`, the MIC in assay [1], in assay [2], in assay [3], in assay [4], in assay [5] and in [6] was above 2000 µM each time. For the same compound, the MIC in assay [7] and in [8] was above 2000 µM throughout.
